Values belong to the compound of their own block, whether it stands above or below them. The source made the active and inactive calls. The calls are words filed in the database; no cut-off is given here.
Columns and labels:
[1] = Antiproliferative activity against human UW288-1 cells after 24 hrs by MTT assay; assay type: functional, cell-based; conditions: UW288-1, 24 h
Outline: (§1)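 Cells were seeded at 3000 per well and incubated 24 h at 37 °C. Compounds were added in triplicate with 10% FBS: 0.1-10 or 0.1-20 µM for cancer lines, 3.125-400 µM for MCF-10A. Viability was read by MTT absorbance at 595 nm, with IC50 fitted from the curves. DMSO stocks were 20 mM.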

[2] = Antiproliferative activity against human UW426 cells after 24 hrs by MTT assay; assay type: functional, cell-based; conditions: UW426, 24 h; outline: as §1
U2OS = experiment: Antiproliferative activity against human U2OS cells after 24 hrs by MTT assay; assay type: functional, cell-based; outline: as §1
[3] = Antiproliferative activity against human BkPC-3 cells after 24 hrs by MTT assay; assay type: functional, cell-based; conditions: BkPC-3, 24 h; outline: as §1
MDA-MB-231 [4] = experiment: Antiproliferative activity against human MDA-MB-231 cells after 24 hrs by MTT assay; assay type: functional, cell-based; conditions: MDA-MB-231, 24 h; outline: as §1
[5] = target: Epidermal growth factor receptor (Homo sapiens) (UniProt P00533); experiment: Inhibition of EGFR in human MDA-MB-231 cells assessed as reduction in p-Akt level at 2.5 to 5 uM after 12 hrs by immunoblot analysis; assay type: cell-based
Outline: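 MDA-MB-231 cells at 60–80% confluence were treated 12 h with 10% FBS at 2.5-10 µM or 2.5-5 µM, against a DMSO control. Whole-cell lysates were immunoblotted, with bands quantified as percent of control.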

Mus musculus [6] = experiment: Toxicity in BALB/c nude mouse xenografted with […] S180 cells assessed as reduction in liver size at 1 mg/kg, ip after 21 days; assay type: organism-based; conditions: in vivo, 504 h
Mus musculus [7] = experiment: Toxicity in BALB/c nude mouse xenografted with […] S180 cells assessed as reduction in spleen size at 1 mg/kg, ip after 21 days; assay type: organism-based; conditions: in vivo, 504 h
Mus musculus [8] = experiment: Toxicity in BALB/c nude mouse xenografted with […] S180 cells assessed as body weight loss at 1 mg/kg, ip after 13 days relative to vehicle control; assay type: organism-based; conditions: in vivo, 312 h
CCRF S-180 = experiment: Anticancer activity against […] cells xenografted in BALB/c nude mouse assessed as reduction in tumor weight at 1 mg/kg, ip measured after 21 days relative to vehicle control; assay type: functional; set-up: scale not given: the % may be the effect or the level left
Outline: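 Male mice, 4 weeks old, given s.c. flank S180 mouse sarcoma cells (3 x 10^6). From day 2, 10 mice per group received saline vehicle, oral drug at 5 mg/kg, or i.p. drug at 1 mg/kg, each dissolved in saline. Therapy ran 21 days; tumor weight and body weight were recorded.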

Mus musculus [9] = experiment: Toxicity in BALB/c nude mouse xenografted with […] S180 cells assessed as reduction in kidney size at 1 mg/kg, ip after 21 days; assay type: organism-based; conditions: in vivo, 504 h
Mus musculus [10] = experiment: Toxicity in BALB/c nude mouse xenografted with human MDA-MB-231 cells assessed as lung damage at 40 mg/kg, po qd administered for 32 days by H&E staining based light microscopy; assay type: organism-based; conditions: in vivo, 768 h
Outline: (§2)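 6-week-old female athymic SPF BALB/c nude mice received 5 x 10^6 MDA-MB-231 cells s.c. in the flank. Oral treatment began once tumors reached about 100 mm3, with 8 mice per group and a saline vehicle control. […] Treatment lasted 32 days. Heart, liver, spleen, lung and kidney were fixed 48 h in 10% neutral-buffered formaldehyde, paraffin-embedded, cut at 5 µm, H&E-stained and examined by light microscopy.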

[11] = Oral bioavailability in Sprague-Dawley rat at 10 mg/kg measured after 24 hrs by UPLC analysis; assay type: ADME, organism-based; conditions: in vivo
[12] = Apparent volume of distribution in Sprague-Dawley rat plasma at 1 mg/kg, iv measured after 24 hrs by UPLC analysis; assay type: ADME, organism-based; conditions: read-out: Vz
Outline: (§3)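 Rat plasma sampled from 2 min to 24 h after a single i.v. (1 mg/kg) or p.o. (10 mg/kg) dose. Parameters were derived from the concentration-time profiles. The bioanalytical method was validated to FDA guidelines for selectivity, linearity, LLOQ, accuracy, precision, recovery, matrix effect and stability.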

MDA-MB-231 [13] = experiment: Anticancer activity against human MDA-MB-231 cells xenografted in BALB/c nude mouse assessed as reduction in tumor volume at 40 mg/kg, po qd; assay type: functional, organism-based
Outline: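 Female athymic BALB/c nude mice, 6 weeks old, bearing s.c. flank MDA-MB-231 xenografts (5 x 10^6 cells). Dosing began at about 100 mm3 tumor volume; 8 mice per group, one tumor each. Drug was given orally in saline, with a saline vehicle control, for 32 days. Caliper L and W measured every other day; volume = 0.5236×L×W².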

[14] = AUC (0 to t) in Sprague-Dawley rat plasma at 10 mg/kg, po measured after 24 hrs by UPLC analysis; assay type: ADME, organism-based; set-up: time < 24 hr, dose 10 mg/kg, route oral; outline: as §3
[15] = AUC (0 to t) in Sprague-Dawley rat plasma at 1 mg/kg, iv measured after 24 hrs by UPLC analysis; assay type: ADME, organism-based; set-up: dose 1 mg/kg, time < 24 hr, route intravenous; outline: as §3
Mus musculus [16] = experiment: Toxicity in BALB/c nude mouse xenografted with human MDA-MB-231 cells assessed as reduction in body weight at 40 mg/kg, po administered for 32 days; assay type: organism-based; conditions: in vivo, 768 h
Outline: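 MDA-MB-231 cells (5 x 10^6) were implanted s.c. in the flank of 6-week-old female athymic BALB/c nude mice. Oral dosing started at a tumor volume of about 100 mm3, with 8 mice per group and a saline vehicle control. […] Body weight was tracked over the 32-day treatment.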

Rattus norvegicus [17] = experiment: AUMC (0 to infinity) in Sprague-Dawley rat plasma at 10 mg/kg, po measured after 24 hrs by UPLC analysis; assay type: ADME, organism-based; conditions: in vivo; outline: as §3
[18] = Cmax in Sprague-Dawley rat plasma at 10 mg/kg, po measured after 24 hrs by UPLC analysis; assay type: ADME, organism-based; set-up: dose 10 mg/kg, route oral; outline: as §3
[19] = AUC (0 to infinity) in Sprague-Dawley rat plasma at 10 mg/kg, po measured after 24 hrs by UPLC analysis; assay type: ADME, organism-based; set-up: dose 10 mg/kg, route oral, time infinity; outline: as §3
Mus musculus [20] = experiment: Toxicity in BALB/c nude mouse xenografted with human MDA-MB-231 cells assessed as liver damage at 40 mg/kg, po qd administered for 32 days by H&E staining based light microscopy; assay type: organism-based; conditions: in vivo, 768 h; outline: as §2
[21] = Tmax in Sprague-Dawley rat plasma at 1 mg/kg, iv measured after 24 hrs by UPLC analysis; assay type: ADME, organism-based
Outline: (§4)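 Rats dosed i.v. or p.o. Plasma concentrations followed from 2 min to 24 h after dosing. The bioanalytical method was validated to FDA guidelines for selectivity, linearity, LLOQ, accuracy, precision, recovery, matrix effect and stability.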

Rattus norvegicus [22] = experiment: AUMC (0 to infinity) in Sprague-Dawley rat plasma at 1 mg/kg, iv measured after 24 hrs by UPLC analysis; assay type: ADME, organism-based; conditions: in vivo; outline: as §3
[23] = Terminal half life in Sprague-Dawley rat plasma at 10 mg/kg, po measured after 24 hrs by UPLC analysis; assay type: ADME, organism-based; conditions: read-out: beta t1/2 (converted); outline: as §4
Rattus norvegicus [24] = experiment: AUMC (0 to t) in Sprague-Dawley rat plasma at 1 mg/kg, iv measured after 24 hrs by UPLC analysis; assay type: ADME, organism-based; conditions: in vivo; outline: as §3
Rattus norvegicus [25] = experiment: AUMC (0 to t) in Sprague-Dawley rat plasma at 10 mg/kg, po measured after 24 hrs by UPLC analysis; assay type: ADME, organism-based; conditions: in vivo; outline: as §3
[26] = Tmax in Sprague-Dawley rat plasma at 10 mg/kg, po measured after 24 hrs by UPLC analysis; assay type: ADME, organism-based; outline: as §4
Mus musculus [27] = experiment: Toxicity in BALB/c nude mouse xenografted with human MDA-MB-231 cells assessed as heart damage at 40 mg/kg, po qd administered for 32 days by H&E staining based light microscopy; assay type: organism-based; conditions: in vivo, 768 h; outline: as §2
Mus musculus [28] = experiment: Toxicity in BALB/c nude mouse xenografted with human MDA-MB-231 cells assessed as kidney damage at 40 mg/kg, po qd administered for 32 days by H&E staining based light microscopy; assay type: organism-based; conditions: in vivo, 768 h; outline: as §2
[29] = MRT (0 to infinity) in Sprague-Dawley rat plasma at 1 mg/kg, iv measured after 24 hrs by UPLC analysis; assay type: ADME, organism-based; outline: as §3
Mus musculus [30] = experiment: Toxicity in BALB/c nude mouse xenografted with human MDA-MB-231 cells assessed as spleen damage at 40 mg/kg, po qd administered for 32 days by H&E staining based light microscopy; assay type: organism-based; conditions: in vivo, 768 h; outline: as §2
[31] = AUC (0 to infinity) in Sprague-Dawley rat plasma at 1 mg/kg, iv measured after 24 hrs by UPLC analysis; assay type: ADME, organism-based; set-up: dose 1 mg/kg, time infinity, route intravenous; outline: as §3
[32] = Terminal half life in Sprague-Dawley rat plasma at 1 mg/kg, iv measured after 24 hrs by UPLC analysis; assay type: ADME, organism-based; conditions: read-out: beta t1/2 (converted); outline: as §4
[33] = MRT (0 to t) in Sprague-Dawley rat plasma at 1 mg/kg, iv measured after 24 hrs by UPLC analysis; assay type: ADME, organism-based; outline: as §3
[34] = MRT (0 to t) in Sprague-Dawley rat plasma at 10 mg/kg, po measured after 24 hrs by UPLC analysis; assay type: ADME, organism-based; outline: as §3
[35] = MRT (0 to infinity) in Sprague-Dawley rat plasma at 10 mg/kg, po measured after 24 hrs by UPLC analysis; assay type: ADME, organism-based; outline: as §3
[36] = Cmax in Sprague-Dawley rat plasma at 1 mg/kg, iv measured after 24 hrs by UPLC analysis; assay type: ADME, organism-based; set-up: dose 1 mg/kg, route intravenous; outline: as §3
[37] = Initial plasma concentration in Sprague-Dawley rat at 1 mg/kg, iv measured after 24 hrs by UPLC analysis; assay type: ADME, organism-based; outline: as §3
Rattus norvegicus [38] = experiment: Apparent volume of distribution in Sprague-Dawley rat plasma at 10 mg/kg, po measured after 24 hrs by UPLC analysis; assay type: ADME, organism-based; conditions: in vivo; outline: as §3

Chain of Epidermal growth factor receptor (Homo sapiens) (P00533 whole entry): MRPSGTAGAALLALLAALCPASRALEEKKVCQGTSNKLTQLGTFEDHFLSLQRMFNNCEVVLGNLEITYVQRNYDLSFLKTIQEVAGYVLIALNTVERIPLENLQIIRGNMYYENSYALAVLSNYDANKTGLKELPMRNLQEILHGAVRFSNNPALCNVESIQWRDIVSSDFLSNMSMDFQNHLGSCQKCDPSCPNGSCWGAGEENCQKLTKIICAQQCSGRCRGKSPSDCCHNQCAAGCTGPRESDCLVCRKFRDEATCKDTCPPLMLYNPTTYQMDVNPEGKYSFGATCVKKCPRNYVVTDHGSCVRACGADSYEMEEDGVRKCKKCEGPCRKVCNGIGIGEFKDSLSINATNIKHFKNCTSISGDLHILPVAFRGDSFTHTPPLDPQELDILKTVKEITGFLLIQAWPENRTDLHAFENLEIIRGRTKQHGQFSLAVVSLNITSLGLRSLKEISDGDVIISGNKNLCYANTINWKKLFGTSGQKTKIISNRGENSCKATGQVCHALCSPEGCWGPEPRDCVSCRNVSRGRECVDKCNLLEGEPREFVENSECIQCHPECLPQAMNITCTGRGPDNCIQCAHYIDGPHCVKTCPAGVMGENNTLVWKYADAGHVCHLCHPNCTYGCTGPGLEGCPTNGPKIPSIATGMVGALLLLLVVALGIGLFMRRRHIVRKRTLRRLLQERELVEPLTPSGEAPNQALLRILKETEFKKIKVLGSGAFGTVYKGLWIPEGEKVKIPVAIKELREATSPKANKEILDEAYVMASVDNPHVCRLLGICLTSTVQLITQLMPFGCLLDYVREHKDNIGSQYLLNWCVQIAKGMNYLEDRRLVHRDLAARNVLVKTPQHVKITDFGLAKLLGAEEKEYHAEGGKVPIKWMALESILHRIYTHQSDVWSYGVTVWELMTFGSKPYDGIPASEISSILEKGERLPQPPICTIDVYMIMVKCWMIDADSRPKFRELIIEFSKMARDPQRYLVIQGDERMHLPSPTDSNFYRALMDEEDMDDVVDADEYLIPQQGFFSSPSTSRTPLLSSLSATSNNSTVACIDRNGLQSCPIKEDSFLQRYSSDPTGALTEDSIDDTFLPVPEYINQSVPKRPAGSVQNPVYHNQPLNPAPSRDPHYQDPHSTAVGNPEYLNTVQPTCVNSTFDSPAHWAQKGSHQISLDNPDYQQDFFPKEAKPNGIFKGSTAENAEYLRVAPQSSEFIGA

IC50 (U2OS): 8.3 µM
IC50 (MDA-MB-231 [4]): 6.8 µM
inhibition [5]: Active
SMILES: CN(CC(=O)N(Cc1ccc(C2CCCCC2)cc1)c1ccc(C(=O)O)c(O)c1)S(=O)(=O)c1c(F)c(F)c(F)c(F)c1F
IC50 [1]: 9.8 µM
IC50 [2]: 10.2 µM
IC50 [3]: 6.9 µM

SMILES: COc1cccc2c1C(=O)c1c(O)c3c(c(O)c1C2=O)C[C@@](O)(C(=O)CO)C[C@@H]3O[C@H]1C[C@H](N)[C@H](O)[C@H](C)O1 [DOXORUBICIN]
Activity (Mus musculus [6]): Toxic
Activity (Mus musculus [7]): Toxic
Activity (Mus musculus [8]): 21.01%
Activity (CCRF S-180): 52.23%
Activity (Mus musculus [9]): Toxic

bioavailability [11]: 47.4%
Vd [12]: 6.68 L/kg
AUC(0-t) at 24 h [14]: 2360 ng·h/mL
AUC(0-t) at 24 h [15]: 491 ng·h/mL
AUMC (Rattus norvegicus [17]): 5903.9 hr2.ng/ml
Cmax [18]: 1200 ng/mL
AUC(0-inf) [19]: 2370 ng·h/mL
Tmax [21]: 1.98 min
AUMC (Rattus norvegicus [22]): 1261.5 hr2.ng/ml
half-life [23]: 2.17 h
AUMCt (Rattus norvegicus [24]): 1098 hr2.ng/ml
AUMCt (Rattus norvegicus [25]): 5649.7 hr2.ng/ml
Tmax [26]: 1 h
MRT inf [29]: 2.4 h
AUC(0-inf) [31]: 501 ng·h/mL
half-life [32]: 2.39 h
MRT last at 24 h [33]: 2.12 h
MRT last at 24 h [34]: 2.4 h
MRT inf [35]: 2.49 h
Cmax [36]: 621 ng/mL
C0 at 24 h [37]: 715 ng/mL
Vz (Rattus norvegicus [38]): 13.2387 L/kg
SMILES: COc1cc2ncnc(Nc3ccc(F)c(Cl)c3)c2cc1OCCCN1CCOCC1 [GEFITINIB]
Activity (Mus musculus [10]): Non-Toxic
Activity (MDA-MB-231 [13]): Active
Activity (Mus musculus [16]): Non-Toxic
Activity (Mus musculus [20]): Non-Toxic
Activity (Mus musculus [27]): Non-Toxic
Activity (Mus musculus [28]): Non-Toxic
Activity (Mus musculus [30]): Non-Toxic

From ChEMBL document CHEMBL4007452, “Discovery of an Orally Selective Inhibitor of Signal Transducer and Activator of Transcription 3 Using Advanced Multiple Ligand Simultaneous Docking” (J Med Chem, 2017)
